Test results reported in ChEMBL document CHEMBL1143122, “Novel analogs of D-e-MAPP and B13. Part 1: synthesis and evaluation as potential anticancer agents” (Bioorg Med Chem, 2008).

Assays:
SK-MEL-28 = test: Antiproliferative activity against human SKMEL28 cells after 48 hrs; format: functional; details: SK-MEL-28, 48 h
Outline: (§1)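 NCI 60-cell screen. Cells were grown in RPMI 1640 with 5% FBS and 2 mM L-glutamine, then plated at 5,000–40,000 cells/well according to doubling time and preincubated for 24 h at 37 °C in 5% CO2. Compounds were dissolved in DMSO at 400× the top final concentration and tested at five 10-fold dilutions from 10−4 to 10−8 M for 48 h. Growth was read spectrophotometrically; GI50 is 50% net protein reduction.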

ACHN = test: Antiproliferative activity against human ACHN cells after 48 hrs; format: functional; outline: as §1
HOP-62 = test: Antiproliferative activity against human HOP62 cells after 48 hrs; format: functional; details: HOP-62, 48 h; outline: as §1
[1] = Antiproliferative activity against human […] cells after 48 hrs; format: functional; outline: as §1
K562 = test: Antiproliferative activity against human K562 cells after 48 hrs; format: functional; details: K562, 48 h; outline: as §1
M14 = test: Antiproliferative activity against human M14 cells after 48 hrs; format: functional; details: M14, 48 h; outline: as §1
LOX IMVI = test: Antiproliferative activity against human LOXIMVI cells after 48 hrs; format: functional; outline: as §1
MCF7 = test: Antiproliferative activity against human MCF7 cells after 48 hrs; format: functional, cell-based; details: MCF7, 48 h
UO-31 = test: Antiproliferative activity against human UO31 cells after 48 hrs; format: functional; details: UO-31, 48 h
Outline: (§2)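 NCI 60-cell-line screen. Lines grown in RPMI 1640 with 5% fetal bovine serum and 2 mM L-glutamine, plated at 5,000–40,000 cells/well according to doubling time, left 24 h at 37 °C in 5% CO2. Drug stocks in DMSO at 400-fold the top final concentration. Five 10-fold dilutions, 10−4 to 10−8 M, incubated 48 h. Growth read spectrophotometrically as net protein; GI50 taken as 50% reduction.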

CCRF-CEM = test: Antiproliferative activity against human CCRF-CEM cells after 48 hrs; format: functional; outline: as §1
KM12 = test: Antiproliferative activity against human KM12 cells after 48 hrs; format: functional; details: Homo sapiens, KM12, 48 h; outline: as §1
SNB-19 = test: Antiproliferative activity against human SNB19 cells after 48 hrs; format: functional; details: SNB-19, 48 h; outline: as §1
Hs-578T = test: Antiproliferative activity against human HS578T cells after 48 hrs; format: functional; outline: as §1
MDA-MB-435 = test: Antiproliferative activity against human MDA-MB-435 cells after 48 hrs; format: functional; outline: as §1
SW-620 = test: Antiproliferative activity against human SW620 cells after 48 hrs; format: functional; details: SW-620, 48 h; outline: as §2
DU-145 = test: Antiproliferative activity against human DU145 cells after 48 hrs; format: functional; details: DU-145, 48 h; outline: as §1
UACC-257 = test: Antiproliferative activity against human UACC257 cells after 48 hrs; format: functional; details: UACC-257, 48 h; outline: as §2
HCC 2998 = test: Antiproliferative activity against human HCC2998 cells after 48 hrs; format: functional; details: HCC 2998, 48 h; outline: as §1
IGROV-1 = test: Antiproliferative activity against human IGROV1 cells after 48 hrs; format: functional; details: IGROV-1, 48 h; outline: as §1
SF-268 = test: Antiproliferative activity against human SF268 cells after 48 hrs; format: functional; details: SF-268, 48 h; outline: as §1
OVCAR-3 = test: Antiproliferative activity against human OVCAR-3 cells after 48 hrs; format: functional; details: OVCAR-3, 48 h; outline: as §1
SNB-75 = test: Antiproliferative activity against human SNB75 cells after 48 hrs; format: functional; details: SNB-75, 48 h; outline: as §1
SK-OV-3 = test: Antiproliferative activity against human SKOV3 cells after 48 hrs; format: functional; details: SK-OV-3, 48 h; outline: as §1
SK-MEL-5 = test: Antiproliferative activity against human SKMEL5 cells after 48 hrs; format: functional; details: SK-MEL-5, 48 h; outline: as §1
NCI-H522 = test: Antiproliferative activity against human NCI-H522 cells after 48 hrs; format: functional; details: NCI-H522, 48 h; outline: as §1
PC-3 = test: Antiproliferative activity against human PC3 cells after 48 hrs; format: functional; details: PC-3, 48 h; outline: as §1
T47D = test: Antiproliferative activity against human T47D cells after 48 hrs; format: functional; outline: as §2
U-251 = test: Antiproliferative activity against human U251 cells after 48 hrs; format: functional; details: U-251, 48 h; outline: as §2
HOP-92 = test: Antiproliferative activity against human HOP92 cells after 48 hrs; format: functional; details: HOP-92, 48 h; outline: as §1
A549 = test: Antiproliferative activity against human A549 cells after 48 hrs; format: functional; details: A549, 48 h; outline: as §1
SF-539 = test: Antiproliferative activity against human SF539 cells after 48 hrs; format: functional; details: SF-539, 48 h; outline: as §1
OVCAR-4 = test: Antiproliferative activity against human OVCAR4 cells after 48 hrs; format: functional; details: OVCAR-4, 48 h; outline: as §1
HT-29 = test: Antiproliferative activity against human HT29 cells after 48 hrs; format: functional; details: HT-29, 48 h; outline: as §1
[2] = read-out: Log LC50 (the source's name) (converted)

C[C@@H](NC(=O)CCCCCCCCCCCCCCC[n+]1ccccc1)[C@@H](O)c1ccccc1.[Br-]
GI50 (SK-MEL-28): 1.7 µM | LC50 (SK-MEL-28): 5.75 µM | TGI (SK-MEL-28; read-out: Log TGI (converted)): 3.16 µM | GI50 (ACHN): 17 µM | CC50 (ACHN; [2]): 64.6 µM | TGI (ACHN; read-out: Log TGI (converted)): 33.1 µM | GI50 (HOP-62): 2.69 µM | CC50 (HOP-62; [2]): 38 µM | TGI (HOP-62; read-out: Log TGI (converted)): 8.91 µM | GI50 [1]: 2.57 µM | LC50 [1]: > 100 µM | TGI ([1]; read-out: Log TGI (converted)): 8.71 µM | GI50 (K562): 0.832 µM | LC50 (K562): > 100 µM | TGI (K562; read-out: Log TGI (converted)): 3.98 µM | GI50 (M14): 3.39 µM | LC50 (M14): 8.32 µM | TGI (M14; read-out: Log TGI (converted)): 3.89 µM | GI50 (LOX IMVI): 3.55 µM | LC50 (LOX IMVI): 51.3 µM | TGI (LOX IMVI; read-out: Log TGI (converted)): 13.5 µM | GI50 (MCF7): 1.58 µM | LC50 (MCF7): 8.51 µM | TGI (MCF7; read-out: Log TGI (converted)): 3.72 µM | GI50 (UO-31): 19.1 µM | LC50 (UO-31): 93.3 µM | TGI (UO-31; read-out: Log TGI (converted)): 41.7 µM | GI50 (CCRF-CEM): < 0.01 µM | GI50 (KM12): 1.74 µM | CC50 (KM12; [2]): 5.75 µM | TGI (KM12; read-out: Log TGI (converted)): 3.16 µM | GI50 (SNB-19): 1.58 µM | TGI (SNB-19; read-out: Log TGI (converted)): 3.09 µM | GI50 (Hs-578T): 1.78 µM | LC50 (Hs-578T): 9.12 µM | TGI (Hs-578T; read-out: Log TGI (converted)): 4.07 µM | GI50 (MDA-MB-435): 1.58 µM | GI50 (MDA-MB-435; Homo sapiens, MDA-MB-435, 48 h): 1.78 µM | LC50 (MDA-MB-435; Homo sapiens, MDA-MB-435, 48 h): 5.5 µM | TGI (MDA-MB-435; Homo sapiens, MDA-MB-435, 48 h, read-out: Log TGI (converted)): 2.95 µM | GI50 (SW-620): 4.27 µM | LC50 (concentration killing 50% of cells) (SW-620): 66.1 µM | TGI (SW-620; read-out: Log TGI (converted)): 17.4 µM | GI50 (DU-145): 3.47 µM | CC50 (DU-145; [2]): 49 µM | TGI (DU-145; read-out: Log TGI (converted)): 15.1 µM | GI50 (UACC-257): 1.58 µM | TGI (UACC-257; read-out: Log TGI (converted)): 3.39 µM | GI50 (HCC 2998): 1.51 µM | CC50 (HCC 2998; [2]): 6.03 µM | TGI (HCC 2998; read-out: Log TGI (converted)): 3.02 µM | GI50 (IGROV-1): 1.62 µM | TGI (IGROV-1; read-out: Log TGI (converted)): 3.31 µM | GI50 (SF-268): 1.66 µM | LC50 (SF-268): 6.03 µM | TGI (SF-268; read-out: Log TGI (converted)): 3.16 µM | GI50 (OVCAR-3): 1.1 µM | TGI (OVCAR-3; read-out: Log TGI (converted)): 2.4 µM | GI50 (SNB-75): 2.95 µM | CC50 (SNB-75; [2]): 9.77 µM | TGI (SNB-75; read-out: Log TGI (converted)): 5.37 µM | GI50 (SK-OV-3): 3.09 µM | CC50 (SK-OV-3; [2]): 60.3 µM | TGI (SK-OV-3; read-out: Log TGI (converted)): 13.5 µM | GI50 (SK-MEL-5): 1.58 µM | CC50 (SK-MEL-5; [2]): 5.5 µM | TGI (SK-MEL-5; read-out: Log TGI (converted)): 2.95 µM | GI50 (NCI-H522): 1.48 µM | TGI (NCI-H522; read-out: Log TGI (converted)): 3.63 µM | GI50 (PC-3): 1.38 µM | LC50 (PC-3): 15.1 µM | TGI (PC-3; read-out: Log TGI (converted)): 3.98 µM | GI50 (T47D): 1.55 µM | CC50 (T47D; [2]): > 100 µM | TGI (T47D; read-out: Log TGI (converted)): 6.46 µM | GI50 (U-251): 1.41 µM | CC50 (U-251; [2]): 5.25 µM | TGI (U-251; read-out: Log TGI (converted)): 2.75 µM | GI50 (HOP-92): 0.0407 µM | LC50 (HOP-92): 5.75 µM | TGI (HOP-92; read-out: Log TGI (converted)): 0.912 µM | GI50 (A549): 4.37 µM | CC50 (A549; [2]): > 100 µM | TGI (A549; read-out: Log TGI (converted)): 43.7 µM | GI50 (SF-539): 2.04 µM | LC50 (SF-539): > 100 µM | TGI (SF-539; read-out: Log TGI (converted)): 5.5 µM | GI50 (OVCAR-4): 1.7 µM | LC50 (OVCAR-4): > 100 µM | TGI (OVCAR-4; read-out: Log TGI (converted)): 5.37 µM | GI50 (HT-29): 1.58 µM | LC50 (HT-29): 7.59 µM | TGI (HT-29; read-out: Log TGI (converted)): 3.47 µM
